According to ChEMBL document CHEMBL3785029, “Synthesis and Characterization of Fatty Acid Conjugates of Niacin and Salicylic Acid” (J Med Chem, 2016):
Active and inactive are the calls of the source. The rule behind the calls is not given here.

Columns and labels:
Plasma [1] = assay: Drug metabolism in Sprague-Dawley rat plasma assessed as niacin linker metabolite N-(2-aminoethyl)nicotinamide formation at 300 mg/kg, qd administered through oral gavage for 7 days measured 2 hrs post last dose by LC/MS/MS analysis; type: ADME, organism-based; settings: in vivo
Intestine [2] = assay: Drug metabolism in Sprague-Dawley rat intestine assessed as niacin linker metabolite N-(2-aminoethyl)nicotinamide formation at 300 mg/kg, qd administered through oral gavage for 7 days measured 2 hrs post last dose by LC/MS/MS analysis; type: ADME, organism-based; settings: in vivo
Intestine [3] = assay: Drug metabolism in Sprague-Dawley rat intestine assessed as linker EPA metabolite (5Z,8Z,11Z,14Z,17Z)-N-(2-aminoethyl)icosa-5,8,11,14,17-pentaenamide formation at 300 mg/kg, qd administered through oral gavage for 7 days measured 2 hrs post last dose by LC/MS/MS analysis; type: ADME, organism-based; settings: in vivo
[4] = target: T1, Sterol regulatory element-binding protein 2 (Homo sapiens) (UniProt Q12772); assay: Inhibition of SREBP2 in human HepG2 cells assessed as downregulation of PCSK9 mRNA expression by RT-PCR analysis; type: cell-based
T1 sequence (whole entry): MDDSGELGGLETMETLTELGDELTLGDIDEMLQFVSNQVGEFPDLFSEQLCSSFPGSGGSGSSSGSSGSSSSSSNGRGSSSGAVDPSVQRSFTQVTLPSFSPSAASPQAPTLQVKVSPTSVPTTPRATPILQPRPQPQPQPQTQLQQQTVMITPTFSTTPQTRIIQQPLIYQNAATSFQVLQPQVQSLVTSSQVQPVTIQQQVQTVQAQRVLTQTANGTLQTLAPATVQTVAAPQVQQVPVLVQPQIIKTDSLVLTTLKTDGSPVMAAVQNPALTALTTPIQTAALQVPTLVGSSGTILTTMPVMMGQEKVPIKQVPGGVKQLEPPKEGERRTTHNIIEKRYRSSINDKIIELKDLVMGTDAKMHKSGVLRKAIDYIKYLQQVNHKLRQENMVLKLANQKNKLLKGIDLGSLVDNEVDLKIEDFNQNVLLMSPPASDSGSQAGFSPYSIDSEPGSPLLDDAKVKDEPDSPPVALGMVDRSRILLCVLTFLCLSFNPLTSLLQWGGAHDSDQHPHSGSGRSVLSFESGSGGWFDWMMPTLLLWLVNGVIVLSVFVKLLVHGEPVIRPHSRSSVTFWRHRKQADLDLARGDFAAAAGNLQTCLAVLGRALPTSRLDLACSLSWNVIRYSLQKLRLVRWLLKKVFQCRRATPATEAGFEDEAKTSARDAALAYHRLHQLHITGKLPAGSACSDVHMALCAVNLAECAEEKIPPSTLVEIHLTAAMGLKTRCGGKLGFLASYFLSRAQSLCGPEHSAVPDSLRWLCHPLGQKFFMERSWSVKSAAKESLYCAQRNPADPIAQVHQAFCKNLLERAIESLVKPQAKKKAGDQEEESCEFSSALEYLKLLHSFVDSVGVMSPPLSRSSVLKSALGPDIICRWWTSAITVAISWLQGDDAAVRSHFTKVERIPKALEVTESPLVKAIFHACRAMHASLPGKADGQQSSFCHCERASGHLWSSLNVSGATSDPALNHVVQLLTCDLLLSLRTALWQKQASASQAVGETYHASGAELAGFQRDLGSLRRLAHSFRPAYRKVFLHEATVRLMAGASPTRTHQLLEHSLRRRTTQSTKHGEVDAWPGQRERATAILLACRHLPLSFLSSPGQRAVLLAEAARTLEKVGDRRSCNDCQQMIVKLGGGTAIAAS

HepG2 = assay: Inhibition of ApoB secretion in human HepG2 cells after 16 hrs by ELISA; type: functional, cell-based
Mus musculus = assay: Inhibition of triglyceride levels in po dosed ApoE*3-Leiden mouse plasma administered for 16 weeks; type: functional, organism-based
How it was run: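 Transgenic ApoE*3-Leiden mice on high-cholesterol Western-type diet dosed over 16 weeks; plasma PCSK9, total cholesterol, triglycerides and lipoprotein profile (VLDL, LDL) assessed at study end.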

Plasma [5] = assay: Metabolic stability in human plasma at 5 uM up to 2 hrs by LC-MS-MS analysis; type: ADME, cell-free
How it was run: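 Plasma from each species diluted to 50% with 0.05 M PBS pH 7.4 and prewarmed to 37 °C; compound added at 5 µM final (from DMSO stock diluted in MeOH); triplicate incubations at 37 °C, sampled at 0, 30, 60, 120 min, quenched with acetonitrile containing internal standard, centrifuged, analysed by LC/MS/MS.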

Rattus norvegicus [6] = assay: AUClast in Sprague-Dawley rat assessed as nicotinuric acid at 100 mg/kg, po administered as single dose measured up to 6 hrs post dose by LC/MS/MS analysis; type: ADME, organism-based; parameters: dose 100 mg/kg, time < 6 hr, route oral; settings: in vivo
How it was run: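 Single oral dose to Sprague Dawley rats; plasma collected at 0.25, 0.5, 1, 2, 4 and 6 hr; analytes in plasma quantified by LC/MS/MS.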

[7] = target: T1, Sterol regulatory element-binding protein 2 (Homo sapiens); assay: Inhibition of SREBP2 maturation in human HepG2 cells at 25 to 50 uM after overnight incubation by immunoblot analysis; type: cell-based
How it was run: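 Human HepG2 cells incubated with compound (25 and 50 µM), alone or together with 10 µM atorvastatin; mature SREBP-2 protein level assessed.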

Brain [8] = assay: Drug metabolism in Sprague-Dawley rat brain assessed as salicylic acid formation at 300 mg/kg, po administered for 7 days measured 4 hrs post dose on day 7; type: ADME, organism-based; settings: in vivo
How it was run: (§1)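 Male Sprague Dawley rats, groups of 4, dosed orally at 300 mg/kg once daily for 14 days. Animals killed on days 1, 3, 7 and 14, with plasma, brain, epididymal fat, liver and muscle taken 4 hr after dosing. Parent, salicylic acid and salicyluric acid were measured.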

[9] = Drug metabolism in Sprague-Dawley rat epididymal fat assessed as salicyluric acid formation at 300 mg/kg, po administered for 7 days measured 4 hrs post dose on day 7; type: ADME, organism-based, Epididymal fat pad; settings: in vivo; how it was run: as §1
Muscle tissue [10] = assay: Drug metabolism in Sprague-Dawley rat muscle assessed as salicyluric acid formation at 300 mg/kg, po administered for 7 days measured 4 hrs post dose on day 7; type: ADME, organism-based; settings: in vivo; how it was run: as §1
Rattus norvegicus [11] = assay: Cmax in Sprague-Dawley rat assessed as salicylic acid at 300 mg/kg, po measured up to 24 hrs post dose; type: ADME, organism-based; parameters: dose 300 mg/kg, route oral; settings: in vivo
How it was run: (§2)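 Single oral dose of 300 mg/kg to Sprague Dawley rats. Plasma collected at 0, 0.5, 1, 2, 4, 8 and 24 hr. Analytes were the parent, the salicylate-linker and linker-DHA metabolites, salicylic acid and salicyluric acid; Cmax and AUClast derived.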

[12] = Drug uptake in Sprague-Dawley rat liver at 300 mg/kg, po administered for 7 days measured 4 hrs post dose on day 7; type: ADME, organism-based; settings: read-out: Drug uptake; how it was run: as §1
Liver = assay: Drug metabolism in Sprague-Dawley rat liver assessed as salicyluric acid formation at 300 mg/kg, po administered for 7 days measured 4 hrs post dose on day 7; type: ADME, organism-based; settings: in vivo; how it was run: as §1
Plasma [13] = assay: Drug metabolism in Sprague-Dawley rat plasma assessed as N-(2-aminoethyl)-2-hydroxy-benzamide formation at 300 mg/kg, po measured up to 24 hrs post dose; type: ADME, organism-based; settings: in vivo; how it was run: as §2
Muscle tissue [14] = assay: Drug uptake in Sprague-Dawley rat muscle at 300 mg/kg, po administered for 14 days followed by 7 day washout cycle measured on day 21; type: ADME, organism-based; settings: in vivo
Brain [15] = assay: Drug uptake in Sprague-Dawley rat brain at 300 mg/kg, po administered for 14 days measured 4 hrs post dose on day 1, 3, 7 and 14; settings: in vivo

| SMILES | Drug metabolism (Plasma [1]) | Drug metabolism (Intestine [2]) | Drug metabolism (Intestine [3]) | inhibition [4] | inhibition (HepG2) | IC50 (HepG2; HepG2, 16 h) | inhibition (Mus musculus) | Stability (Plasma [5]) | AUClast (Rattus norvegicus [6]) | inhibition [7] | Drug metabolism (Brain [8]) | Drug metabolism [9] | Drug metabolism (Muscle tissue [10]) | Cmax (Rattus norvegicus [11]) | concentration at 4 h [12] | Drug metabolism (Liver) | Drug metabolism (Plasma [13]) | Drug uptake (Muscle tissue [14]) | Drug uptake (Brain [15]) |
| --- | --- | --- | --- | --- | --- | --- | --- | --- | --- | --- | --- | --- | --- | --- | --- | --- | --- | --- | --- |
| CC/C=C\C/C=C\C/C=C\C/C=C\C/C=C\CCCC(=O)NCCNC(=O)c1cccnc1 | 2296 ng/mL | 23899 ng/g | 74 ng/g | Dose-dependent effect | Dose-dependent effect | 27 µM | Active | Stable | 3484 ng·h/mL | Dose-dependent effect |  |  |  |  |  |  |  |  |  |
| CC/C=C\C/C=C\C/C=C\C/C=C\C/C=C\C/C=C\CCC(=O)NCCNC(=O)c1ccccc1O [EDASALONEXENT] |  |  |  |  |  |  |  |  |  |  | 53.32 ng/g | 203.71 ng/g | 165.21 ng/g | 75 ng/mL | 331 ng/g | 506.48 ng/g | metabolite_detected | Not Active | Not Active |
